# Rows were chosen to be rich in hits. Some 2.3% of all compounds tested hit in one or more screens of this group.
# Autophagy HCS = modulators of autophagy; MEF GFP-LC3 puncta imaging; test concentration mostly 10 µM; calls only at 10 µM (by protocol); hit rate 0.98% among 190,000;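 active means percentage of spot-positive cells more than 3 SD above its plate mean, without a fluorescence outlier flag or 80% toxicity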;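 further: spot-positive cell cutoff set from DMSO-treated cells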
# SDO1 yeast rescue = compounds rescuing growth of sdo1-depleted yeast, bone marrow failure model; S. cerevisiae sdo1-depleted JHY4D growth rescue, OD600 30 h; stronger effect = higher value; pdr5 snq2 efflux-pump mutant strain; z-score at 10 µM; hit rate 0.21% among 140,000; AID 817;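 active means z-score above 3 at both the 24 hr and the 30 hr optical density reads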;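 further: z-score against mean and SD of all compound wells on the same plate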
# ABCB1 block = blocks JC-1 efflux by human ABCB1 transporter | CCRF-Adr cells, flow cytometry | inhibition, % at 6.6 µM | hit rate 0.067% among 190,000; in the data active means inhibition above about 40%;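 further: 0% = vehicle and 100% = reference inhibitor; higher value means more JC-1 retained so stronger ABCB1 efflux block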
# ROMK primary = human ROMK K+ channel modulation, primary screen | B-score at 10 µM | Tet-inducible ROMK, thallium flux fluorescence; actives lie on both sides | P48048 | hit rate 2% among 130,000;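 active means signal ratio slope over the read window, or its plate-corrected B-score, at least 3 SD from the plate mean, either direction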;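 further: B-score of the F/F0 ratio slope over 7 to 12 s after thallium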
# ABCG2 block = blocks JC-1 efflux by human ABCG2 transporter | hit rate 0.1% among 190,000 | inhibition, % at 6.6 µM | Q9UNQ0 | IgMXP3 cells, flow cytometry | AID 1325;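 active means inhibition above 80%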;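 further: 0% = DMSO and 100% = nicardipine control wells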
#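 System: two drug-resistant human cell lines, ABCG2 and ABCB1; controls: nicardipine high and DMSO low controls; times: 10 min exposure at 25 °C with rotation, no wash; detection: flow cytometry of retained JC-1 fluorescence; read-out basis: percent efflux inhibition, scaled nicardipine 100% to DMSO 0%; doses: one concentration, 6.6 µM final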
# Ins promoter up = MIN6 insulin promoter up-regulation. MIN6 insulin promoter-GFP reporter, high-content imaging; stronger effect = higher value. z-score at 5 µM. hit rate 0.3% among 190,000;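 active means z-score above 3 at 5 µM with at least 500 cells counted in the well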
# * = called active by the depositor; i = inactive; nt = no result given; + = active, no number.
SMILES,Autophagy HCS,SDO1 yeast rescue,ABCB1 block,ROMK primary,ABCG2 block,Ins promoter up
COc1ccc(NC(=O)Nc2ccc(F)cc2F)cc1,i,nt,0,-1.4,15,-0.86
CCOc1cc2c(cc1OCC)C(c1ccccc1)N(c1ccc(C(=O)O)cc1)C(=O)C2 (stereo not drawn),nt,nt,nt,nt,nt,0.19
COc1cccc(C(=O)C2CCCN(C(=O)CCC3=NNC(=O)CC3)C2)c1 (stereo not drawn),i,nt,0,0.21,0,-0.01
Cc1nnc(SCC(=O)NC(=O)Nc2ccc3c(c2)OCCO3)s1,+,nt,0,-0.5,9,-0.23
O=C(OCCN1C(=O)c2cccc3c(N4CCOCC4)ccc(c23)C1=O)c1cccc(Cl)c1,+,-0.32,4,nt,7,1.5
COc1ccc(OCC2c3cc(OC)c(OC)cc3CCN2C(=O)C(C)C)cc1 (stereo not drawn),i,nt,1,0.5,1,-0.89
COc1ccc(/C=N/NC(=O)CN(c2ccc(OC)cc2)S(=O)(=O)c2ccccc2)cc1,i,nt,4,-1.8,12,nt
CCCC1=Nc2cc(C(=O)NCCCOCC)ccc2Sc2ccccc21,i,-0.52,0,nt,20,-1.1
Cc1cc(C)n(-c2nc3c(c(=O)[nH]c(=O)n3C)n2CC(O)COc2ccc(Cl)cc2Cl)n1 (stereo not drawn),+,0.56,1,nt,6,0.09
CSc1nnc(C)c(/C=C/Nc2ccc(F)cc2)n1,i,-0.33,1,nt,5,nt
CCOc1cc(/C=N\Nc2ccc([N+](=O)[O-])cc2)ccc1OCC(=O)Nc1ccc(C)c(C)c1,+,-0.67,0,nt,0,nt
O=S(=O)(Nc1nc2ccccc2nc1NCc1ccco1)c1ccc(Cl)cc1,i,-1.4,0,nt,0,0.38
N#CC1=C(N)N2C(=C(C#N)C1c1ccccc1)Sc1ccccc12 (stereo not drawn),+,-0.19,0,-0.21,1,nt
CC(=O)OC(C(=O)NCc1ccc(F)cc1)c1ccccn1 (stereo not drawn),i,0.54,0,nt,0,3.9*
CCN1/C(=C/c2ccc3cc(C)ccc3[n+]2CC)Sc2ccccc21,nt,-2,nt,nt,+,nt
Cc1ccccc1N1CCN(C(=O)CCN2C(=O)c3ccccc3C2=O)CC1,i,-0.07,1,nt,5,nt
O=c1c2ccccc2nc2c3ccccc3c(NCCN3CCOCC3)nn12,+,0.67,-1,-1.8,45,nt
COc1cc(/C=N\NC(=O)CN2CCOCC2)ccc1OCC(=O)Nc1ccc(C)c(C)c1,i,0.8,0,nt,5,nt
N#Cc1c(C(F)(F)F)cc(-c2ccc(Cl)c(Cl)c2)nc1SCCN1CCOCC1,i,-1,4,nt,21,-0.4
CCC(=O)Nc1ccc(C(=O)OCC(=O)c2ccc(C)c([N+](=O)[O-])c2)cc1,i,-0.35,1,nt,4,3.4*
O=C(CC1Sc2ncnn2C1=O)Nc1ccc(Cl)cc1 (stereo not drawn),i,nt,0,0.035,1,0.15
NC(=O)N/N=C/c1c(Sc2nnnn2-c2ccccc2)nc2ccccn2c1=O,nt,nt,nt,nt,nt,0.14
COc1ccc(CNCC(O)(c2ccc(F)cc2)c2ccc(F)cc2)cc1,+,nt,2,-2.3,3,0.56
COc1ccc(Cn2nnnc2CN2CCC(O)(c3ccc(F)cc3)CC2)cc1,i,nt,0,-0.1,1,-0.36
CC(C)CNC(=O)CSc1nnc(-c2cccc(S(=O)(=O)N3CCCCC3)c2)o1,i,1,1,nt,6,4.8*
SMILES,Autophagy HCS,SDO1 yeast rescue,ABCB1 block,ROMK primary,ABCG2 block,Ins promoter up
COc1ccc(NC(=O)c2sc3nc(-c4cccnc4)ccc3c2N)cc1,nt,nt,nt,nt,nt,6*
COc1ccc(OC)c(NC(=O)COC(=O)CCCN2C(=O)c3ccccc3C2=O)c1,i,-0.05,2,nt,28,-0.03
COCC(=O)N(c1ccccc1)C(C)C(=O)OC (stereo not drawn),i,nt,1,-0.26,7,0.44
COc1ccccc1NC(=O)CN1CCN(c2ccccc2)CC1,i,nt,0,1.1,6,-0.12
COC(=O)C1=C(Nc2ccc(C)cc2)C=C(C)C(C(=O)OC)C1c1ccc(OC)cc1 (stereo not drawn),+,-0.05,0,1.2,1,nt
O=C1NCCc2c1[nH]c1ccc([N+](=O)[O-])cc21,i,nt,0,-0.89,20,-0.8
Cc1ccc(S(=O)(=O)c2c(N)n(Cc3ccco3)c3nc4ccccc4nc23)cc1,i,-1.3,-4,-1.5,-10,-1.4
CCCCC1CCC(c2nc(-c3ccccn3)no2)CC1 (stereo not drawn),i,-0.62,0,nt,1,0.88
O=C(CSc1nnc(-c2ccco2)o1)c1ccc[nH]1,i,nt,0,0.033,2,0.69
C=CCOc1ccccc1CNCCNC(=O)c1nonc1N,+,nt,1,-0.013,1,0.12
COCCn1c(N)c(C#N)c2nc3ccccc3nc21,i,0.32,0,nt,2,nt
O=C(Cn1cnc2ccccc21)Nc1ccc(SC(F)F)cc1,i,nt,0,-0.53,2,-2.8
Cn1cc(/C=C2\SC(=O)N(c3ccccc3)C2=O)c2ccccc21,+,-0.52,0,nt,24,-0.43
CCOc1ccc(NC(=O)Cn2c(=O)oc3ccccc32)cc1,i,0.2,0,-0.13,1,3.6*
CCc1ccc(NC(=O)c2cc(C(C)C)on2)cc1,i,-0.06,0,nt,4,3.4*
CC1CCCC(C)N1C(=O)CSc1nnc(-c2cccs2)o1 (stereo not drawn),i,-0.83,0,0.012,2,3.5*
CCOC(=O)N1CCN(C(=O)CN(c2ccccc2)S(C)(=O)=O)CC1,i,nt,1,-0.4,1,0.34
COc1ccc(NC(=S)N2CCCN(Cc3cc(C)ccc3C)C2)cc1,i,nt,12,-0.68,9,0.9
Cc1n[nH]c(C)c1N1C(=O)c2cccc3c(N4CCCCCC4)ccc(c23)C1=O,+,-1.1,2,nt,12,nt
C=CCN1C(=O)C2(NNc3ccccc3O2)c2ccccc21 (stereo not drawn),+,-2.7,2,-1.8,4,0.54
CCOc1c(Cl)cc(CNCC(O)c2ccccc2)cc1OC (stereo not drawn),+,nt,0,-0.13,0,0.07
CCc1ccc(CN2CCCC(CNS(=O)(=O)c3ccc(OC)cc3)C2)cc1 (stereo not drawn),+,nt,1,-2,1,-0.56
CN(Cc1ccccc1)c1ncnc2c1cnn2-c1ccccc1,i,-0.62,1,nt,32,-0.06
CCC(Sc1nc2cc3c(cc2c(=O)n1Cc1ccco1)OCO3)C(=O)Nc1ccccc1OC (stereo not drawn),+,0.47,4,nt,6,-0.17
COc1ccc(-n2c(SCC(=O)N/N=C/c3ccccc3OCC(=O)O)nc3ccccc3c2=O)cc1,nt,nt,nt,-1,nt,nt
N#CC(C(=O)NC1CCCCC1)c1nc2ccccc2nc1N1CCN(c2ccc(F)cc2)CC1 (stereo not drawn),+,-0.95,1,nt,0,-0.02
O=C(/C=C/c1cccs1)NC(=S)NNC(=O)c1ccccc1O,i,nt,-2,3.1*,-1,-4.8
